In ChEMBL document CHEMBL2203094, “Ramariolides A-D, antimycobacterial butenolides isolated from the mushroom Ramaria cystidiophora” (J Nat Prod, 2012):
≈ marks a conversion by molar mass, not a printed value. Calls of active or inactive are those of the source. The rule behind the calls is not given here.

Assays:
Escherichia coli = assay: Antimicrobial activity against Escherichia coli O157:H7; format: functional, organism-based
[1] = tested on: Mycobacterium tuberculosis; assay: Antimicrobial activity against Mycobacterium tuberculosis CDC1551 by MTT assay; format: functional
How it was run: (§1)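 Strains were grown in Middlebrook 7H9 with 0.2% glycerol and 10% ADC; tyloxapol was omitted in assays. Inoculum of 10^5 cells/mL was exposed to 2-fold serial dilutions at 37 °C in 5% CO2 for 7 d. MTT (2.5 mg/mL) was then added for 24 h, followed by 10% Na lauryl sulfate, and OD570 read after 24 h. IC50 came from a four-parameter log2 dose-response fit, in triplicate.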

Staphylococcus aureus = assay: Antimicrobial activity against Staphylococcus aureus RN4220 at 50 ug after 16 to 18 hrs by disk diffusion method; format: functional; details: read-out: DIZ
How it was run: (§2)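 Disk diffusion: strains grown at 37 °C in NE13 medium. Agar plates swabbed from 10^6 cells/mL suspensions; 6 mm paper disks loaded with 50 μg compound; growth-inhibition zones measured after 16−18 h.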

Salmonella typhimurium = assay: Antimicrobial activity against Salmonella typhimurium ATCC 14028; format: functional, organism-based; details: Salmonella enterica subsp. enterica serovar Typhimurium
How it was run: (§3)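 Disk diffusion spectrum test: agar plates swabbed from 10^6 cells/mL suspensions of each strain; 6 mm paper disks carrying 50 μg compound; inhibition zone sizes read after 16−18 h.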

[2] = tested on: Mycobacterium tuberculosis; assay: Antimicrobial activity against Mycobacterium tuberculosis str. Erdman by MTT assay; format: functional; how it was run: as §1
[3] = tested on: Mycolicibacterium smegmatis; assay: Antimicrobial activity against Mycobacterium smegmatis str. MC2 155 by broth dilution method; format: functional
How it was run: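 M. smegmatis mc2155 grown and assayed at 37 °C in NE13 medium. Broth dilution with twofold serial dilutions, top concentration 128 μg/mL, run in triplicate. Resazurin read-out; MIC is the lowest concentration preventing the blue-to-pink change. For MBC, each well was subcultured into fresh medium before resazurin was added, then read the same way.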

Micrococcus luteus = assay: Antimicrobial activity against Micrococcus luteus JVC1154 at 50 ug after 16 to 18 hrs by disk diffusion method; format: functional; details: read-out: DIZ; how it was run: as §2
[4] = tested on: Mycobacterium tuberculosis; assay: Antimicrobial activity against Mycobacterium tuberculosis H37Rv by MTT assay; format: functional, organism-based; how it was run: as §1
Acinetobacter baumannii = assay: Antimicrobial activity against Acinetobacter baumannii ATCC 19606; format: functional, organism-based; details: ATCC 19606 = CIP 70.34 = JCM 6841; how it was run: as §3
Pseudomonas aeruginosa = assay: Antimicrobial activity against Pseudomonas aeruginosa PAO1; format: functional, organism-based; how it was run: as §3

| Compound | Activity (Escherichia coli) | IC50 [1] [mg/L] | MIC [1] [mg/L] | zone of inhibition at 50 µg/disc (Staphylococcus aureus) [mm] | Activity (Salmonella typhimurium) | IC50 [2] [mg/L] | MIC [2] [mg/L] | MIC [3] [mg/L] | zone of inhibition at 50 µg/disc (Micrococcus luteus) [mm] | IC50 [4] [mg/L] | MIC [4] [mg/L] | Activity (Acinetobacter baumannii) | Activity (Pseudomonas aeruginosa) |
| --- | --- | --- | --- | --- | --- | --- | --- | --- | --- | --- | --- | --- | --- |
| CCCCCCCCCC[C@H](O)[C@@H]1O[C@]12C=CC(=O)O2 [RAMARIOLIDE A] | inactive | 53 (≈ 188 µM) | 64 (≈ 227 µM) | 15 | inactive | 53 (≈ 188 µM) | 64 (≈ 227 µM) | 8 (≈ 28.3 µM) | 18 | 53 (≈ 188 µM) | 64 (≈ 227 µM) | inactive | inactive |
| CN[C@@H]1[C@H](O)[C@H](NC)[C@H]2O[C@@]3(O)C(=O)C[C@@H](C)O[C@H]3O[C@@H]2[C@H]1O [SPECTINOMYCIN] |  |  |  |  |  |  |  | 32 (≈ 96.3 µM) |  |  |  |  |  |
| NNC(=O)c1ccncc1 [ISONIAZID] |  |  |  |  |  |  |  | 8 (≈ 58.3 µM) |  |  |  |  |  |
